Screening data as filed in PubChem.
L major viab: Leishmania major promastigote growth inhibition, primary screen; Leishmania major promastigotes, resazurin fluorescence viability; inhibition, % at 10 µM; actives 9% (n = 200,000); in the data active = inhibition above about 50%;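 also: promastigotes grown with compound for 44 hours at 28 °C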
Mdm2-MdmX inh: inhibitors of human Mdm2-MdmX association, primary screen, cell-based, luminescence, split luciferase, SaOS-2, uHTS | Protein Mdm4 (Homo sapiens) + E3 ubiquitin-protein ligase Mdm2 (Homo sapiens), … | SaOS-2 split-luciferase Mdm2/MdmX complementation | inhibition, % at 8 µM | actives 3% (n = 330,000) | AID 485346, 2010;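 active = inhibition of at least 50% at 8 µM in the primary screen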
Target sequence (O15151 whole entry, looked up): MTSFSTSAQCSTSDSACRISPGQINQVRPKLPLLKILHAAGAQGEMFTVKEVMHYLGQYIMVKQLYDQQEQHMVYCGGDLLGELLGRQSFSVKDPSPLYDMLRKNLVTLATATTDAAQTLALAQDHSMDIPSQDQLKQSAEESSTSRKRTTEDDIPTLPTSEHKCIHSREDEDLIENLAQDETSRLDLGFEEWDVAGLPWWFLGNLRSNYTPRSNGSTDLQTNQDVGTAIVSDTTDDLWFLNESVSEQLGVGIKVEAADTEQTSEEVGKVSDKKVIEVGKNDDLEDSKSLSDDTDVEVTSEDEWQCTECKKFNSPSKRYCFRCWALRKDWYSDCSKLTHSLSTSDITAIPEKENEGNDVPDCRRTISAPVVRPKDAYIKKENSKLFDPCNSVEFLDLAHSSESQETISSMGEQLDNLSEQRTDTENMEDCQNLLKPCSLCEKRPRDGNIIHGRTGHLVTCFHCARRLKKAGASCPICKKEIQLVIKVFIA
Target sequence (Q00987 whole entry, looked up): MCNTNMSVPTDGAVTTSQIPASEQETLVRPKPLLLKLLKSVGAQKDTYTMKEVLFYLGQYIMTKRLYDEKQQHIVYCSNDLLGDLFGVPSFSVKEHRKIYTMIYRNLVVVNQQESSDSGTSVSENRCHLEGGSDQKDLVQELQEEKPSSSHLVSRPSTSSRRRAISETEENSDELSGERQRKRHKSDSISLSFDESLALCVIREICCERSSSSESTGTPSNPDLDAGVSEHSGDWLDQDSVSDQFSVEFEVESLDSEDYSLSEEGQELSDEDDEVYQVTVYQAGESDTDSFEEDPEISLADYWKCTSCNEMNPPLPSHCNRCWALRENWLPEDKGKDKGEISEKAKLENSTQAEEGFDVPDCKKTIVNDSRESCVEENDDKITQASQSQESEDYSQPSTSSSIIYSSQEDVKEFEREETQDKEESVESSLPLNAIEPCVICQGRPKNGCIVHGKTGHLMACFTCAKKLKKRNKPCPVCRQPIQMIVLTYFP
T cruzi repl: inhibitors of intracellular T. cruzi growth, primary screen, luminescence, NIH3T3 host cells; T. cruzi beta-gal in NIH3T3, 90 h; inhibition, % (test concentration not listed); actives 1.4% (n = 300,000); AID 1885, 2009;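 active = mean inhibition across valid replicates above about 55%, limit read from the data; inconclusive = mean below that limit but half or more replicates reach it; inactive = mean below it, under half of replicates reach it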;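 also: signal also drops with host cell toxicity which is not excluded here; 0% = plate median of DMSO wells and 100% = zero luminescence signal; higher percent means less beta-gal luminescence so fewer parasites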
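Assay system: NIH/3T3 host cells with β-galactosidase reporter T. cruzi; input: 5,000 host fibroblasts per well; compound: single 50 nL compound addition per well in DMSO; timing: ≥90 h infection period, 3 h prior cell attachment; measured by: GalScreen β-gal luminescence, detergent lysis, 60 min; evaluation: percent inhibition of parasite-derived β-gal signal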
Beta cell apopt: inhibitors of cytokine-induced beta cell apoptosis, primary screen, luminescence | INS-1E cytokine-induced death, ATP luminescence, 48 h; percent of positive-control rescue, neutral wells zero | protection from apoptosis, % (no concentration beside the values) | actives 0.8% (n = 300,000) | AID 435005, 2010;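 active = Every replicate reaches about 75%, or at least half do and their mean reaches it too, limit read from the data; inconclusive = At least half of replicates reach the limit but their mean does not; inactive = Under half of replicates reach the limit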;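 also: 0% = cytokine-treated negative control wells and 100% = positive control rescue; higher means more ATP so stronger rescue from cytokine killing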
SKKanGAS inh: S. pyogenes SKKanGAS growth inhibitors in kanamycin, primary screen, streptokinase expression inhibitor project, SKKanGAS strain, BacTiter-Glo luminescence; 6 h; inhibition, % at 7.5 µM; actives 1.3% (n = 300,000);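 active = mean replicate score, as percent of positive control median, at least 50; inconclusive = mean below 50 but one replicate at or above 50; inactive = mean and every replicate below 50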;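 also: strain carries kanamycin resistance gene driven by streptokinase promoter and grows in 40 µg/ml kanamycin; loss of luminescence reflects streptokinase promoter inhibition or plain growth inhibition; 0% = median of DMSO wells and 100% = positive control at its reference dose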
CSC inhib: cancer stem cell viability inhibitors, primary screen, luminescence; inhibition, % at 7.5 µM; cancer stem cell-like cells viability; actives 1.1% (n = 300,000); in the data active = inhibition above about 75%; inconclusive = no clear call, values can overlap the other calls; tested in HMLE shEcad cells
An asterisk follows results filed as active; ? = inconclusive; . = no result given. Hits are enriched below; roughly 9.4% of the tested compounds scored in any of these assays.

SMILES | L major viab | Mdm2-MdmX inh | T cruzi repl | Beta cell apopt | SKKanGAS inh | CSC inhib
COCC(=O)N1CCC(Oc2ccc(C(=O)N3C[C@H]4CC[C@H]3C4)cc2)CC1 | . | 0.3 | -11.9 | 2.3 | -2.8 | 2.0
N=C1C(c2ccccc2)=C(O)CN1CCCO | -6.1 | -3.5 | 2.3 | 1.0 | -7.7 | -0.1
NC1=NC(=Nc2ccccc2)c2ccccc21 | 10.1 | 25.0 | -1.2 | -2.7 | 3.5 | 5.7
COc1ccccc1NC(=O)Nc1nc(CC(=O)Nc2ccc(OC)c(OC)c2)cs1 | . | 1.6 | -8.2 | -0.1 | 3.7 | -10.1
COc1ccc(CN2CCCC(CNC(=O)c3ccc(F)cc3)C2)c(C)c1C (stereo not given) | 79.8* | 17.3 | 70.6* | -5.4 | -0.2 | -2.4
O=C(CNCC1CCCCC1)Nc1ccc(OC(F)(F)F)cc1 | -9.0 | -15.9 | -1.7 | -0.6 | -2.0 | -0.1
Fc1ccccc1-c1nc(NCc2ccco2)c2ccccc2n1 | 53.4* | 21.4 | 32.7 | 7.3 | -6.3 | -9.0
CC(C)(C)OC(=O)N1CCN(C(=O)c2ncn(Cc3ccccc3)c2C(=O)N2CCN(C(=O)OC(C)(C)C)CC2)CC1 | . | -3.4 | . | 5.4 | . | -19.6
CCCN1CCC(=NNc2ccc(C(=O)O)cc2)CC1 | 90.4* | 16.8 | -17.0 | -13.9 | 6.1 | -7.7
CCOc1ccc2oc(C(=O)NC3CCN(Cc4ccccc4)CC3)c(C)c2c1 | 82.6* | 27.7 | 60.8* | -7.8 | 0.3 | 13.4
CCOC(=O)c1sc(NC(=O)c2cccc(S(=O)(=O)N3c4ccccc4CC3C)c2)cc1C (stereo not given) | 61.7* | 19.2 | ? | 6.9 | 29.5 | -25.8
OC(COc1ccc(OCc2ccccc2)cc1)CN1CCCCC1 (stereo not given) | 96.2* | -11.8 | 56.5* | -10.1 | -3.6 | 31.0
O=C(O)c1ccc(Cl)c(S(=O)(=O)Nc2ccccc2N2CCOCC2)c1 | -3.7 | 21.9 | -8.1 | -13.4 | 5.4 | -0.6
O=C(c1ccc(S(=O)(=O)N2CCCCC2)cc1)N1CCN(c2ccccc2)CC1 | 16.2 | -14.0 | 12.4 | 3.4 | -17.1 | -14.1
CCc1ccccc1OCCCOc1ccc(OC)cc1 | -1.9 | -5.1 | -1.6 | -1.0 | 28.2 | 15.4
O=C1NC[C@@H](Cc2cccc3ccccc23)N(CC2(c3ccccc3)CC2)C1=O | . | 49.5 | 16.5 | -22.5 | 7.0 | -8.4
CCCC(=O)c1cc2c(cc1NC(=O)c1ccccc1F)OCCO2 | -2.9 | 24.6 | 33.7 | -0.5 | -7.6 | -7.1
COc1cccc(C2=CC(c3cccc(OC)c3OC)n3nnnc3N2)c1 (stereo not given) | 78.8* | 41.5 | -4.5 | -3.2 | -0.2 | 50.8
COc1ccc2c(C)nc(Nc3nc(C)c(C)c(=O)[nH]3)nc2c1 | 100.3* | 25.1 | 0.9 | 51.7 | 30.8 | 105.9*
CCN(CC)CCN(C(=O)c1ccc2ccccc2c1)c1nc2ccc(F)cc2s1 | . | 6.0 | 34.2 | -1.8 | 3.1 | 6.4
CN(C)c1ccc(/C=N/NC(=O)CN2CCN(c3ccc(F)cc3)CC2)cc1 | -6.9 | 34.0 | -8.7 | . | -0.5 | -18.7
CCc1ccc(/C=C2\Oc3cc(OC(=O)N4CCOCC4)ccc3C2=O)cc1 | 93.0* | 23.1 | 19.5 | -7.6 | 2.9 | 14.3
O=C(Nc1ccc(N2CCN(C(=O)c3ccccc3)CC2)cc1)c1ccc([N+](=O)[O-])o1 | 100.5* | . | 44.6 | . | 2.6 | .
Cc1c(C(=O)NCc2ccc3c(c2)OCO3)oc2ccc(S(=O)(=O)N3CCC(C)CC3)cc12 | 40.5 | 32.3 | 55.8* | 2.1 | -3.6 | -0.5
N#Cc1ccc(-c2ccc(C3Nc4ccccc4C(=O)N3O)o2)cc1 (stereo not given) | . | 23.5 | . | 14.5 | . | 11.3
SMILES | L major viab | Mdm2-MdmX inh | T cruzi repl | Beta cell apopt | SKKanGAS inh | CSC inhib
O=C(COc1ccc(S(=O)(=O)N2CCOCC2)cc1)NC1CC1 | . | 4.4 | -13.0 | -12.8 | 5.1 | -1.0
CC(C)CN(C(=O)c1cc([N+](=O)[O-])cc([N+](=O)[O-])c1)C1CCS(=O)(=O)C1 (stereo not given) | . | 4.9 | 56.7* | -4.9 | 2.8 | -2.2
NS(=O)(=O)c1cc(C(=O)OCC(=O)Nc2ccc(N3CCCCC3)cc2)ccc1Cl | . | -0.8 | 3.4 | -3.8 | -8.0 | -6.2
COc1ccc(CCNC(=O)c2ccc3nc[nH]c3c2)cc1 | . | 24.1 | -15.7 | 0.7 | -0.9 | -0.9
Cc1cc(C)c2[nH]c(=O)c(CN(Cc3cccs3)C(=S)NCC3CCCO3)cc2c1 (stereo not given) | 52.7* | -3.4 | 10.8 | 6.5 | -2.3 | 20.2
Cc1cc(C)c(NS(=O)(=O)c2ccc(NC(=O)c3cccs3)cc2)c(C)c1 | 1.9 | 21.4 | 40.6 | -5.4 | 30.6 | 17.8
CCOC(=O)c1sc2nc3c(SCC(=O)O)cc(C(=O)c4cc(F)ccc4O)cn3c(=O)c2c1C | 10.7 | . | -2.5 | -3.5 | 74.3* | 25.9
Clc1ccc(-c2n[nH]c3c2CCC3)c(Cl)c1 | -1.1 | 9.2 | 1.9 | 1.7 | 95.7* | 5.2
CC(C)(C)c1ccc(C(=O)Nc2nnc(C3=COCCO3)o2)cc1 | . | 12.1 | 25.2 | -0.5 | 80.3* | 41.3
CCC(C)(C)n1nnnc1C(c1ccc2ncccc2c1)N1CCN(Cc2ccc3c(c2)OCO3)CC1 (stereo not given) | 99.2* | 10.2 | 27.2 | -3.3 | -3.3 | 0.2
COCc1nnc(NC(=O)c2ccc(S(=O)(=O)N3CCCCCC3)cc2)o1 | -5.8 | 4.9 | -2.8 | 2.8 | 0.6 | 19.3
CCOCCCNCc1ccc(OCCC(C)C)c(OC)c1 | 85.4* | -2.1 | 63.1* | -0.3 | -2.7 | 9.1
COc1ccc(C(=O)NN/C(C)=C/C(=O)C(F)(F)C(F)(F)C(F)(F)F)cc1 | -7.2 | 44.0 | 2.0 | 78.9* | 10.9 | 122.8*
COc1ccccc1NC(=O)N1CCCC1C(=O)NCCc1ccccc1 (stereo not given) | . | -4.2 | -5.2 | 0.4 | -1.5 | -14.9
Cc1nc2ccccc2nc1OCC(=O)Nc1ccc2ccccc2c1 | 59.2* | 47.3 | 17.2 | -6.9 | 2.5 | 8.1
COc1cc2cc(C#N)c(SCC(=O)Nc3cc(C)on3)nc2cc1OC | . | 11.3 | 2.8 | 4.1 | 26.1 | -5.8
C=CCn1cccc(C(=O)Nc2ccc(N(C)C)cc2)c1=O | . | -13.2 | 0.5 | 2.6 | 0.2 | -7.1
Cc1cccc(C)c1NC(=S)N/N=C/c1ccc(OCCC(C)C)cc1 | 29.4 | 25.9 | 62.6* | . | 66.5* | 11.8
